Data set [1] relates to Rattus norvegicus. Kind of data set: Compound was tested for anticonvulsant activity after Oral Administration into Rats by using MES screen test after 0.5h,dose 50 mg/kg; No activity was demonstarted. Type of data set: functional, organism-based. On the set-up: dose 50 mg/kg. The method in brief:
(§1)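 Rats received the compound orally. […] Rats were tested in the MES screen at 0.25, 0.5, 1, 2 and 4 h. Each value is the number of rats protected out of 4. The test followed NINDS procedures.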

In data set [2] the test system is Rattus norvegicus. Description: Compound was tested for anticonvulsant activity after Oral Administration into Rats by using MES screen test after 4h,dose 50 mg/kg; No activity was demonstarted. The class given is functional, organism-based. More on the design: dose 50 mg/kg. The method in brief:
as §1

Data set [3] in a line: Partition coefficient (logP). Type of data set: physicochemical. Particulars: octanol/water. The procedure, abridged: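 Partition between 1-octanol and buffer at pH 7.4, with solutions prepared in 1-octanol before buffer is added. Quantified by UV, using λmax and ε values measured in 1-octanol.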
The subject of data set [4] is Rattus norvegicus. Description: Compound was tested for anticonvulsant activity after Oral Administration into Rats by using MES screen test after 0.25h,dose 50 mg/kg; No activity was demonstarted. The class given is functional, organism-based. More on the design: dose 50 mg/kg. The procedure, abridged:
as §1

In data set [5] the test system is Rattus norvegicus. Kind of data set: Compound was tested for anticonvulsant activity after Oral Administration into Rats by using MES screen test after 1h,dose 50 mg/kg; No activity was demonstarted. The class given is functional, organism-based. On the set-up: dose 50 mg/kg. The procedure, abridged: as §1
The test system of data set [6] is Mus musculus. Kind of data set: Anticonvulsant activity after intraperitoneal injection into mice measured in a maximal electroshock scree (MES) screen. The class given is functional.
Data set [7] deals with Rattus norvegicus. Description: Compound was tested for anticonvulsant activity after Oral Administration into Rats by using MES screen test after 2h,dose 50 mg/kg; No activity was demonstarted. The class given is functional, organism-based. On the set-up: dose 50 mg/kg. The procedure, abridged: as §1
In data set [8] the test system is Rattus norvegicus. Kind of data set: Compound was tested for anticonvulsant activity after Oral Administration into Rats by using MES screen test after 2h,dose 30 mg/kg; number of rats out of four which were protected. Type of data set: functional. The procedure, abridged:
as §1

The test system of data set [9] is Rattus norvegicus. Kind of data set: Compound was tested for anticonvulsant activity after Oral Administration into Rats by using MES screen test after 1h,dose 30 mg/kg; number of rats out of four which were protected. The class given is functional. The method in brief:
as §1

Data set [10] deals with Rattus norvegicus. Kind of data set: Compound was tested for anticonvulsant activity after Oral Administration into Rats by using MES screen test after 0.5h,dose 30 mg/kg; number of rats out of four which were protected. Type of data set: functional. The method in brief: as §1
Data set [11] has as its system Rattus norvegicus. Kind of data set: Compound was tested for anticonvulsant activity after Oral Administration into Rats by using MES screen test after 4h,dose 30 mg/kg; No activity was demonstarted. The class given is functional, organism-based. More on the design: dose 30 mg/kg. The method in brief: as §1
Data set [12] has as its system Mus musculus. Description: Toxicity after intraperitoneal injection into mice by using toxicity screen test after 0.5 hr. Type of data set: organism-based. Particulars: in vivo, ip. The procedure, abridged: (§2)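 Mice injected intraperitoneally at 30, 100 and 300 mg/kg and examined 0.5 and 4 h afterwards. Each entry is the minimum dose giving activity (MES protection, scPTZ protection, or rotorod failure for neurotoxicity) in half or more of the mice. Activity is called absent if nothing occurs at 300 mg/kg.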

For data set [13], the system named is Mus musculus. Description: Compound was tested for toxicity after intraperitoneal injection into mice by using toxicity screen test after 4 hr. Particulars: in vivo, ip. Type of data set: organism-based. The procedure, abridged: as §2
In data set [14] the test system is Mus musculus. Description: Anticonvulsant activity after intraperitoneal injection into mice by using MES screen test after 0.5 hr. The class given is functional.
Data set [15] deals with Rattus norvegicus. Description: Compound was tested for anticonvulsant activity after Oral Administration into Rats by using MES screen test after 0.25h,dose 30 mg/kg; number of rats out of four which were protected. The class given is functional. The procedure, abridged:
as §1

Data set [16] concerns Rattus norvegicus. Kind of data set: Compound was tested for anticonvulsant activity after Oral Administration into rat by using MES screen test after 0.5 hr. The class given is functional. The method in brief: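 Rats dosed orally, typically at 50 mg/kg first, then mostly 12.5 mg/kg (some compounds at 30 mg/kg), and tested by maximal electroshock. Four rats per compound, scored at 0.25, 0.5, 1, 2 and 4 h as the number of rats protected out of 4.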

Data set [17] deals with Rattus norvegicus. Description: Compound was tested for anticonvulsant activity after Oral Administration into Rats by using MES screen test after 2h,dose 30 mg/kg; No activity was demonstarted. Type of data set: functional, organism-based. On the set-up: dose 30 mg/kg. The procedure, abridged:
as §1

In data set [18] the test system is Mus musculus. Kind of data set: Anticonvulsant activity after intraperitoneal injection into mice by using scPTZ screen test after 4 hr. The class given is functional.
The subject of data set [19] is Rattus norvegicus. Description: Compound was tested for anticonvulsant activity after Oral Administration into Rats by using MES screen test after 1h,dose 30 mg/kg; No activity was demonstarted. Type of data set: functional, organism-based. On the set-up: dose 30 mg/kg. The procedure, abridged: as §1
The test system of data set [20] is Rattus norvegicus. Description: Compound was tested for anticonvulsant activity after Oral Administration into Rats by using MES screen test after 4h,dose 30 mg/kg; number of rats out of four which were protected. Type of data set: functional. The procedure, abridged:
as §1

The subject of data set [21] is Rattus norvegicus. Kind of data set: Compound was tested for anticonvulsant activity after Oral Administration into Rats by using MES screen test after 0.5h,dose 30 mg/kg; No activity was demonstarted. Type of data set: functional, organism-based. On the set-up: dose 30 mg/kg. The procedure, abridged: as §1
Data set [22] has as its system Mus musculus. Kind of data set: Anticonvulsant activity after intraperitoneal injection into mice by using scPTZ screen after 0.5 hr. The class given is functional.
In data set [23] the test system is Mus musculus. Kind of data set: Anticonvulsant activity after intraperitoneal injection into mice by using MES screen test after 0.25 hr. The class given is functional.
The test system of data set [24] is Mus musculus. Description: Compound was tested for anticonvulsant activity after intraperitoneal injection into mice by using scPTZ screen test after 0.25 hr. The class given is functional. To be noted: ip. The procedure, abridged:
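Quantitative intraperitoneal mouse testing in the MES, scPTZ or rotorod neurotoxicity screens at the peak time given for each compound (0.25–2 h). ED50 or TD50 reported in mg/kg with 95% CI and slope (SE).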

The test system of data set [25] is Rattus norvegicus. Kind of data set: Compound was tested for anticonvulsant activity after Oral Administration into Rats by using MES screen test after 0.25h,dose 30 mg/kg; No activity was demonstarted. The class given is functional, organism-based. On the set-up: dose 30 mg/kg. The method in brief:
as §1

Take `NC(=O)N/N=C\c1cccc(Oc2ccccc2)c1`: the Activity result in the data set with Rattus norvegicus [1], in the data set on Rattus norvegicus [2], in the data set with Rattus norvegicus [4], with Rattus norvegicus [5] and in the data set on Rattus norvegicus [7] was “No activity” in each case. The compound also came in with a logP in data set [3] of 2.07. In addition, in the data set on Mus musculus [6], the Dose was found to be 300 mg/kg.

In the case of `CC/C(=N/NC(N)=O)c1ccc(Oc2ccccc2)cc1`, the Activity is 3 with Rattus norvegicus [8]; 3 in the data set with Rattus norvegicus [9]; 4 with Rattus norvegicus [10]; “No activity” with Rattus norvegicus [11]; 1 in the data set on Rattus norvegicus [15]. The Dose stood at 100 mg/kg in the data set with Mus musculus [12], 100 mg/kg with Mus musculus [13], 30 mg/kg with Mus musculus [14] and 100 mg/kg in the data set on Mus musculus [6]. Also, the 50% effect level in the data set on Rattus norvegicus [16] (ED50) was put at a dose of 23.1 mg/kg.

`O=CN/N=C/c1ccc(Sc2ccc(F)cc2)cc1`: the Activity result was “No activity” in the data set on Rattus norvegicus [17]; “No activity” in the data set on Rattus norvegicus [19]; 1 in the data set with Rattus norvegicus [15]; 1 in the data set with Rattus norvegicus [20]; “No activity” with Rattus norvegicus [21]. The Dose in the data set on Mus musculus [18] worked out at 300 mg/kg; in the data set with Mus musculus [13], 300 mg/kg; in the data set with Mus musculus [14], 100 mg/kg; with Mus musculus [6], 100 mg/kg.

Consider `NC(=O)N1c2ccccc2C=Cc2ccccc21` [CARBAMAZEPINE], for which the Dose amounted to 300 mg/kg in the data set with Mus musculus [18]; 100 mg/kg with Mus musculus [22]; 100 mg/kg in the data set with Mus musculus [12]; 300 mg/kg with Mus musculus [13]; 30 mg/kg in the data set on Mus musculus [14]; 100 mg/kg with Mus musculus [6]. The compound also returned a logP in [3] of 2.2. For the same compound, the values for the ED50 with Mus musculus [23] and with Mus musculus [24] were 9.85 mg/kg and above 50 mg/kg, respectively.

With `NNC(=O)N/N=C/c1ccc(Oc2ccc(F)cc2)cc1`, the Activity entry with Rattus norvegicus [17], in the data set on Rattus norvegicus [11], with Rattus norvegicus [19], in the data set on Rattus norvegicus [25] and in the data set on Rattus norvegicus [21] was “No activity” each time. The Dose in the data set with Mus musculus [18] was 300 mg/kg; in the data set with Mus musculus [13], 300 mg/kg; in the data set with Mus musculus [14], 300 mg/kg; in the data set on Mus musculus [6], 100 mg/kg. For the same compound, the logP in [3] was 2.06.
